Assay: Toxicity liver stage against HepG2, at 10uM
Format: cell-based
Set-up: test concentration 10 uM, cell line HepG2-A16-CD81EGFP
Details: human, HepG2-A16-CD81EGFP cells; read-out: INHIBITION
Procedure, shortened: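 Uninfected HepG2-A16-CD81EGFP cells, 3 × 10^3 per well, 1536-well, plated on prespotted compound at 10 μM final, parasite-free screening media added to match infected plates; puromycin 10 μM positive, DMSO 0.5% negative; run in parallel with 48 h PbLuc assay at 37 °C, 5% CO2; viability by CellTiter-Glo luminescence, normalized to controls.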

Structure (SMILES)	cytotoxicity at 10 µM [%]
Cc1cnn(CC2CCCN2C(=O)c2ccc(Cl)cc2F)c1 (centres undefined)	-19
N[C@H]1CN(S(=O)(=O)c2cccnc2)C[C@@H]1C1CC1	7.28
Cc1cc(C)c(C)c(OCCCNC(=O)NC(C)c2nncn2C)c1 (centres undefined)	-12.3
CCOc1cc(C(=O)N2CCCC2)cc2occc12	8.52
O=C(Cc1cccc(Cl)c1)Nc1cnccc1SCCCO	-7.04
O=C(c1ccc(NCc2cccc(F)c2)cc1)N1CCC(CO)CC1	6.21
N#Cc1ccccc1C(=O)N1C[C@@H]2CC[C@H]1CN(c1ncccn1)C2	2.43
CN1CCCC2(CC1)CCN(C(=O)CCc1ccccc1F)CC2	-5.95
Brc1ccccc1-c1nnc(CNCCn2cccn2)o1	-24.5
c1cc(-c2nc3c(c(NCCn4ccnn4)n2)CCNCC3)ccn1	-56.4
COC(=O)CCC(=O)N1CCC2(CN(Cc3ccc(Cl)cc3)C2)C1	5.7
Cc1ccc(CC(=O)N2CCc3nnc(N(C)C)cc3C2)cn1	-8.16
Cn1nc(CN2CCOCC2)c2c1CN(C(=O)c1ccc[nH]1)C2	8.46
O=C1CC2(CCCCN2C(=O)c2ccccc2)CN1CC1CC1 (centres undefined)	3.85
O=C(N1CCCC1)N1CCCC(c2nccn2Cc2ccncc2)C1 (centres undefined)	8.2
CC(C)(C)c1nnc(CSc2ccccn2)o1	5.23
Cc1ccccc1NC(=O)N1CCN(C(=O)C2CC2)[C@@H]2CS(=O)(=O)C[C@@H]21	2.78
Cc1ccc([C@@H]2CN(C(=O)c3cc(C)no3)C[C@H]2NC(=O)C2CC2)cc1	-1.82
CCCC(=O)N1CCCC(C(=O)c2cnn(-c3ccc(F)cc3)c2N)C1 (centres undefined)	4.67
Cc1nccc(C2CCCN(S(=O)(=O)N3CCOCC3)C2)n1 (centres undefined)	6.08
CCCc1cc(N2CCC(NCC3(O)CCCCC3)CC2)nc(C)n1	-2.48
CC1CN(C(=O)Nc2cccc(CN3CCOC3=O)c2)CCO1 (centres undefined)	-7

Structure (SMILES)	cytotoxicity at 10 µM [%]
CCc1nc(NS(=O)(=O)c2ccc(F)cc2Cl)no1	0.528
CC(C)CC(Cc1cccc(Br)c1)C(=O)O (centres undefined)	13.8
Cc1cc(C2CCCN2Cc2cc(-c3ccco3)on2)on1 (centres undefined)	1.6
Nc1cc(-c2c[nH]nc2C2CCN(C(=O)C3CCCC3)C2)ccn1 (centres undefined)	7.49
Cc1ccc(C)c(NC(=O)c2n[nH]c(-n3cnnc3)n2)c1	3.43
Cc1ncncc1C(=O)N1CCCN(Cc2cnn(C(C)C)c2)CC1	0.814
CC1(C(=O)NCCCOc2ccccc2F)CC(=O)N2C=CC=CC2=N1 (centres undefined)	2.28
CCC(CN1CCCC1)n1cncc1-c1cnn(-c2ccccc2)c1 (centres undefined)	5.87
O=C(N[C@@H]1CCC[C@@H](N2CCCC2)[C@@H]1O)c1cc2ccccc2[nH]1	-16.2
CCN(Cc1ccc2c(c1)OCCO2)C(=O)NCc1nc(C)cs1	1.47
OCCN1CCN(Cc2coc(-c3cccc(F)c3)n2)CC1	-21.6
Cc1cc(C(=O)N2CCC(n3cc(CO)nn3)CC2)ccc1F	-4.73
c1cncc(CO[C@H]2CN(Cc3ccco3)[C@@H]3COC[C@H]23)c1	-101
CC1c2ncc(CN3CCN(C)CC3)n2CCN1Cc1cnn(C)c1 (centres undefined)	7.77
NC(=O)Cn1c(CO)cnc1SCC(=O)NCc1ccccc1Cl	-4.24
COC1COC2(CCN(Cc3ccc(Cl)cc3)CC2)C1 (centres undefined)	2.2
Cc1nn(CC(=O)N2CCCCC2Cn2cccn2)c(C)c1Cl (centres undefined)	2.35
Cc1cccc(C(=O)N(C)CC(=O)N2CCCC2)c1C	-0.291
Cc1cc(C)c(CNC(=O)NCC(O)c2cccc(F)c2)c(=O)[nH]1 (centres undefined)	-4.37
Cc1noc(C)c1CNC(=O)c1ccc(NC2CC2)nc1	-3.91
CC(C)(C)CN1CCOC[C@H]1c1nc(-c2cccc(F)c2)c[nH]1	-3.79
O=C(c1ccc2c(c1)CCC2)N1CCC(c2n[nH]c(C3CC3)n2)CC1	-8.06

Structure (SMILES)	cytotoxicity at 10 µM [%]
CCn1nc(C)c(C(=O)N2C[C@@H](CN(C)CCOC)[C@@H](CO)C2)c1C	1.35
CN1[C@H](Cn2cncn2)C[C@@H]2CN(C3CCOCC3)CC[C@@H]21	4.56
Cn1ncc2c(NC3CN4CCC3CC4)nc(-c3ccncc3)nc21 (centres undefined)	41.1
O=C(NC1(C(=O)O)CCCC1)C1Cc2cc(F)ccc2O1 (centres undefined)	-0.183
Cc1ccc2nc(C)cc(C(=O)NCc3csc(N(C)C)n3)c2c1	1.21
O=C(C1CCCc2[nH]ncc21)N1CCCC2(C1)OCCO2 (centres undefined)	-1.26
CC(=O)N1CCCC1c1cncc(Oc2ccc(F)cc2)n1 (centres undefined)	-15.8
COCCN1C(=O)CCC12CCN(C(=O)CNC(C)=O)CC2	3.47
N#Cc1c(Cl)nsc1N1CCN(CC2CC2)CC1	28.5
Cc1ccc2c(c1)C1(CC2)CCN(CC(=O)O)CC1	0.806
CNc1cc2c(nn1)CCN(C(=O)c1cc(C)n(C3CC3)c1C)C2	-14.4
CC(C)NC(=O)CCNC(=O)c1cnc(Cc2ccc(F)cc2)s1	2.87
Cc1ccc(C)c(CN2C[C@@H]3CC[C@H]2CN(C(=O)c2cccnc2)C3)c1	3.41
CC(C)N1CCC(CC(=O)N2CCN(Cc3nccn3C)CC2)CC1	-3.91
CC(C)CCN(C(=O)c1ccc(-n2ncc(C#N)c2N)cc1)C1CC1	-23.6
O=C(NC[C@H]1OC[C@@H](NC2CCOCC2)[C@@H]1O)C1CCCC1	-1
COC(=O)NCC(=O)NCc1nn(-c2ccccc2)c2c1CCC2	-7.72
C[C@@H]1C[C@@H]2CCN(Cc3nccs3)C[C@H]2O1	-3.15
CCSc1cc(C(=O)NC2CCN(C(=O)c3ccccc3)CC2)ccn1	13.5
COc1c(CNC(C)C(=O)NC2CCCC2)c(C(C)C)nn1C (centres undefined)	-1.08
O=C1COC2(CCN(CC3CC3)CC2)CN1c1ccsc1	-79.2
O=c1cc(-c2ccncc2)nc(-c2ccc(CN3CC[C@@H](O)C3)cc2)[nH]1	3.03

Structure (SMILES)	cytotoxicity at 10 µM [%]
CC(=O)N1CC(=O)N(c2cnn(C)c2)CC12CCN(CC1CC1)C2 (centres undefined)	-2.58
NC(=O)c1ccc(NC(=O)c2ccncc2F)cn1	6.48
O=C(CN1C[C@H]2CC(OCc3ccccc3)C[C@H]2C1)N1CCOCC1 (some centres undefined)	-9.92
CCN(C)S(=O)(=O)NCC1CCN(Cc2ccccc2C)CC1	-4.93
c1cnc2c(c1)cc([C@H]1CCCO1)n2CCN1CCCCC1	4.99
O=c1c2cnc(N3CCCCC3)nc2ccn1-c1ccccc1	-10.1
CCC1CN(C)c2ccccc2CN1C(=O)Nc1cccc(F)c1 (centres undefined)	5.9
Cn1ccc2ccc(C(=O)N3CCC[C@H]3C(=O)N3CCOCC3)cc21	-0.829
CSCC[C@H](N)c1nnc(SCc2cc(C)ccc2C)o1	0.0308
CCS(=O)(=O)CCN(C)Cc1cc(C)ccc1OC	-51.5
Cc1ccc(NC2CCN(C(=O)c3cccc(F)c3F)CC2)nn1	-4.4
CCOCCNc1nc(-c2ccncc2)nc2c1CCNCC2	-136
CCN(CC)c1ccc(C(=O)N2CCCC2Cn2cc(C)cn2)cn1 (centres undefined)	-17.2
Cn1nc(C(=O)N(CC(F)(F)F)c2cccc(Cl)c2)ccc1=O	7.48
CCC(=O)NCCc1cc(N2CCN(C(C)=O)CC2)nc(C2CC2)n1	-0.439
CN(C)c1no[n+]([O-])c1-c1ccccc1	15.8
CC(=O)N1[C@H](CN(C)C)C[C@@H]2CN(C(=O)Cc3cccs3)CC[C@@H]21	-0.155
c1ccc(-c2noc(CCCN3CCCC3Cn3cncn3)n2)cc1 (centres undefined)	-2.06
Cc1nc(N2CCOCC2)nc2c1CCN(C(=O)C1CC1)CC2	2.23
Cc1nc(C)n(CC2CCCN2c2ncnc3sc(C)c(C)c23)n1 (centres undefined)	21.4
Cc1nc(C(=O)N2CCCC(c3cccc(-n4ccnc4)n3)C2)co1 (centres undefined)	8.31
Cc1nn(C)c(C)c1OCC(=O)NCc1cccc(CO)c1	-7.73

Structure (SMILES)	cytotoxicity at 10 µM [%]
O=C([C@H]1COC[C@H]2CN(CC3CC3)C[C@H]21)N1CCOCC1	11.8
Cc1noc2ncc(C(=O)N3CCCC(n4ccnc4C)C3)cc12 (centres undefined)	-13.4
Cc1nc(-c2ccc(S(=O)(=O)N3CCC=C(F)C3)cc2)co1	13.4
Cc1ccsc1CN(C)c1cc(N2CCCC2CO)ncn1 (centres undefined)	11.7
O=S1(=O)CCC(N2CCN(c3cc(C(F)(F)F)ccn3)CC2)C1 (centres undefined)	-3.97
Cc1nc(N2CCCC2)nc2c1CCN(C(=O)N1CCCC1)CC2	1.82
CC(=O)N1CCCC2(C1)CN(c1ncc(C)cn1)CCO2 (centres undefined)	14
OC(CNCCn1cccn1)COc1cccc(C(F)(F)F)c1 (centres undefined)	-19.7
FC1(F)CCN(c2ccccc2)CC12CCN(c1ncccn1)C2 (centres undefined)	3.71
CCc1cc(=O)[nH]c2nnc(SCC(=O)N3CCC(C)CC3)n12	-5.43
NC(=O)CC1CCN(C(=O)c2cccn2Cc2cccs2)CC1	-7.19
COc1cccc(CSCC(=O)NCc2cccnc2)c1	-46.3
COC(=O)c1cccc(C(=O)NCc2ccco2)n1	7.44
CSCc1noc(CNC(=O)C2CCN(C(=O)C3CCC3)CC2)n1	6.35
COCCc1noc(CN2CCCC2c2c(C)nn(C)c2C)n1 (centres undefined)	-5.73
CNC(=O)NC(=O)C(C)Nc1ccccc1OCCOC (centres undefined)	2.24
Cc1cc(N2CC[C@H](O)C2)n2nc(C)c(C)c2n1	-3.62
CC1CN(CC2CCCC2)CCN1c1ccc2nncn2n1 (centres undefined)	6.36
CN1[C@H](Cn2cccn2)C[C@@H]2CN(C(=O)Cc3cccs3)CC[C@@H]21	9.58
CC1CCN(C(=O)[C@H]2CC[C@@H]3[C@@H](CCN3Cc3nccs3)O2)CC1	4.62
COc1ccc(CN2CCC3(CC(Nc4ccncn4)C3)C2)c(OC)c1 (centres undefined)	2.43
